Converted amounts (≈) assume the structure as drawn.
Columns and labels:
[1] = tested on: MOLT-4; assay: Evaluated for the inhibition of tumor cell growth of Human T-Lymphocyte cells (Molt4/C8); type: functional, cell-based
Method in brief: (§1)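 Proliferation of the murine (L1210/0, FM3A/0) and human T-lymphoblast (Molt4/C8, CEM/0) lines was measured following the procedure originally described for mouse L1210 cells. IC50 is the concentration, in µg/mL, that inhibits tumour cell proliferation by 50%.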

[2] = tested on: HEL; assay: Evaluated for cytotoxic concentration required to reduce normal human embryonic lung (fibroblast) (HEL) cell growth by 50%; type: functional
Method in brief: (§2)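 Normal human embryonic lung fibroblasts (HEL) were grown with compound. CC50 is the concentration, in µg/mL, that reduces HEL cell growth by 50%.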

[3] = tested on: CCRF-CEM; assay: Evaluated for the inhibition of tumor cell growth of Human T-Lymphocyte cells (CEM/0); type: functional, cell-based; method in brief: as §1
[4] = tested on: HEL; assay: Evaluated for minimum cytotoxic concentration that causes a microscopically detectable alteration of normal HEL cell morphology; type: functional; conditions: Homo sapiens
Method in brief: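 HEL fibroblast cultures were examined by microscope. MCC is the lowest concentration, in µg/mL, that causes a detectable change in normal cell morphology.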

[5] = tested on: FM3A; assay: Evaluated for the inhibition of tumor cell growth of murine mammary carcinoma malignant tumor cell line (FM3A/0); type: functional, cell-based; conditions: Mus musculus; method in brief: as §1
[6] = tested on: L1210; assay: Evaluated for the inhibition of tumor cell growth of murine leukemia malignant tumor cell line (L1210/0); type: functional, cell-based; conditions: Mus musculus; method in brief: as §1
[7] = tested on: HEL; assay: Evaluated for cytotoxic concentration required to reduce normal human embryonic lung (fibroblast) HEL cell growth by 50%; type: functional; method in brief: as §2
[8] = tested on: MEF; assay: Evaluated for cytotoxicity against murine embryo fibroblasts (MEF); type: functional, Mus musculus
Method in brief: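 Murine embryo fibroblasts (MEF) were tested for inhibition of proliferation following the method originally described for mouse L1210 cells. Values are given as cytotoxic concentrations in µg/mL.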

Structure (SMILES) | IC50 [1] | CC50 [2] | IC50 [3] | MCC [4] | IC50 [5] | IC50 [6] | CC50 [7] | Cytotoxicity [8]
O=C1OC(C(O)Cn2cc(C(F)(F)F)c(=O)[nH]c2=O)C(OCc2ccccc2)=C1OCc1ccccc1 (stereo not drawn) | 47.4 µg/mL (≈ 91.4 µM) | 31.7 µg/mL (≈ 61.1 µM) | 19 µg/mL (≈ 36.6 µM) | 50 µg/mL | 38.4 µg/mL (≈ 74.1 µM) | 26 µg/mL (≈ 50.2 µM) | – | –
O=C1O/C(=C\Cn2ccc(=O)[nH]c2=O)C(OCc2ccccc2)=C1O | > 200 µg/mL | > 50 µg/mL | > 200 µg/mL | > 50 µg/mL | > 200 µg/mL | > 200 µg/mL | – | –
O=C1O/C(=C\Cn2cc(C(F)(F)F)c(=O)[nH]c2=O)C(O)=C1O | > 200 µg/mL | > 50 µg/mL | > 200 µg/mL | > 50 µg/mL | 162 µg/mL (≈ 506 µM) | 76.1 µg/mL (≈ 238 µM) | – | –
O=C1OC(C(O)Cn2cc(F)c(=O)[nH]c2=O)C(OCc2ccccc2)=C1OCc1ccccc1 (stereo not drawn) | 81.2 µg/mL (≈ 173 µM) | – | 74 µg/mL (≈ 158 µM) | 50 µg/mL | 52.2 µg/mL (≈ 111 µM) | 65.6 µg/mL (≈ 140 µM) | 33.4 µg/mL (≈ 71.3 µM) | –
O=c1[nH]c(=O)n([C@H]2C[C@H](O)[C@@H](CO)O2)cc1F [FLOXURIDINE] | 2.6 µg/mL (≈ 10.6 µM) | – | 0.003 µg/mL (≈ 0.0122 µM) | – | 0.0008 µg/mL (≈ 0.00325 µM) | 0.0003 µg/mL (≈ 0.00122 µM) | – | 0.0001 µg/mL
O=C1OC(C(O)Cn2ccc(=O)[nH]c2=O)C(OCc2ccccc2)=C1OCc1ccccc1 (stereo not drawn) | 67.8 µg/mL (≈ 151 µM) | – | 68.6 µg/mL (≈ 152 µM) | > 50 µg/mL | 74.1 µg/mL (≈ 165 µM) | 70.8 µg/mL (≈ 157 µM) | > 50 µg/mL | –
O=C1O/C(=C\Cn2ccc(=O)[nH]c2=O)C(O)=C1O | > 200 µg/mL | > 50 µg/mL | > 200 µg/mL | > 50 µg/mL | > 200 µg/mL | > 200 µg/mL | – | –
O=c1[nH]cc(F)c(=O)[nH]1 [FLUOROURACIL] | 2.9 µg/mL (≈ 22.3 µM) | – | 1.2 µg/mL (≈ 9.23 µM) | – | 0.02 µg/mL (≈ 0.154 µM) | 0.04 µg/mL (≈ 0.308 µM) | – | 0.2 µg/mL
O=C1O/C(=C\Cn2cc(F)c(=O)[nH]c2=O)C(O)=C1O | 31.8 µg/mL (≈ 118 µM) | 23 µg/mL (≈ 85.1 µM) | 20.9 µg/mL (≈ 77.4 µM) | > 50 µg/mL | 0.78 µg/mL (≈ 2.89 µM) | 1.4 µg/mL (≈ 5.18 µM) | – | 0.92 µg/mL

From ChEMBL document CHEMBL1133596, “Synthesis and antitumor activities of novel pyrimidine derivatives of 2,3-O,O-dibenzyl-6-deoxy-L-ascorbic acid and 4,5-didehydro-5,6- dideoxy-L-ascorbic acid” (J Med Chem, 2000)
